# Assay results as given in ChEMBL document CHEMBL4196066, “Design and synthesis of furyl/thineyl pyrroloquinolones based on natural alkaloid perlolyrine, lead to the discovery of potent and selective PDE5 inhibitors” (Eur J Med Chem, 2018).
# Experiments:
# [1] = target: T1, cGMP-specific 3',5'-cyclic phosphodiesterase (Homo sapiens, UniProt O76074); assay: Inhibition of N-terminal GST-tagged full length recombinant human PDE5A1 catalytic domain expressed in Baculovirus infected Sf9 insect cells using FAM-cGMP as substrate after 1 hr by fluorescence polarization assay
# Homo sapiens [2] = organism: Homo sapiens; assay: Selectivity ratio of IC50 for N-terminal GST-tagged full length recombinant human PDE1A to IC50 for N-terminal GST-tagged full length recombinant human PDE5A1 catalytic domain
# Homo sapiens [3] = organism: Homo sapiens; assay: Selectivity ratio of IC50 for N-terminal FLAG-tagged human PDE2A1 (2 to 941 residues) to IC50 for N-terminal GST-tagged full length recombinant human PDE5A1 catalytic domain
# Homo sapiens [4] = organism: Homo sapiens; assay: Selectivity ratio of IC50 for N-terminal GST-tagged recombinant human PDE3B (592 end residues) to IC50 for N-terminal GST-tagged full length recombinant human PDE5A1 catalytic domain
# Homo sapiens [5] = organism: Homo sapiens; assay: Selectivity ratio of IC50 for N-terminal GST-tagged full length recombinant human PDE4A1A to IC50 for N-terminal GST-tagged full length recombinant human PDE5A1 catalytic domain
# Homo sapiens [6] = organism: Homo sapiens; assay: Selectivity ratio of IC50 for N-terminal GST-tagged full length recombinant human PDE6C to IC50 for N-terminal GST-tagged full length recombinant human PDE5A1 catalytic domain
# [7] = target: Cone cGMP-specific 3',5'-cyclic phosphodiesterase subunit alpha' (Homo sapiens, UniProt P51160); assay: Inhibition of N-terminal GST-tagged full length recombinant human PDE6C expressed in Baculovirus infected Sf9 insect cells using […] as substrate after 1 hr by fluorescence polarization assay
# [8] = target: Dual specificity calcium/calmodulin-dependent 3',5'-cyclic nucleotide phosphodiesterase 1A (Homo sapiens) (UniProt P54750); assay: Inhibition of N-terminal GST-tagged full length recombinant human PDE1A expressed in Baculovirus infected Sf9 insect cells at 30 uM using FAM-cAMP as substrate after 1 hr by fluorescence polarization assay relative to control
# [9] = target: cGMP-dependent 3',5'-cyclic phosphodiesterase (Homo sapiens) (UniProt O00408); assay: Inhibition of N-terminal FLAG-tagged human PDE2A1 (2 to 941 residues) expressed in Baculovirus infected Sf9 insect cells at 30 uM using FAM-cAMP as substrate after 1 hr by fluorescence polarization assay relative to control
# [10] = target: cGMP-inhibited 3',5'-cyclic phosphodiesterase 3B (Homo sapiens) (UniProt Q13370); assay: Inhibition of N-terminal GST-tagged recombinant human PDE3B (592 end residues) expressed in Baculovirus infected Sf9 insect cells at 30 uM using FAM-cAMP as substrate after 1 hr by fluorescence polarization assay relative to control
# [11] = target: 3',5'-cyclic-AMP phosphodiesterase 4A (Homo sapiens) (UniProt P27815); assay: Inhibition of N-terminal GST-tagged full length recombinant human PDE4A1A expressed in Baculovirus infected Sf9 insect cells at 8 uM using FAM-cAMP as substrate after 1 hr by fluorescence polarization assay relative to control
# [12] = target: Dual specificity calcium/calmodulin-dependent 3',5'-cyclic nucleotide phosphodiesterase 1A (Homo sapiens) (UniProt P54750); assay: Inhibition of N-terminal GST-tagged full length recombinant human PDE1A expressed in Baculovirus infected Sf9 insect cells at 25 uM using FAM-cAMP as substrate after 1 hr by fluorescence polarization assay relative to control
# [13] = target: cGMP-dependent 3',5'-cyclic phosphodiesterase (Homo sapiens) (UniProt O00408); assay: Inhibition of N-terminal FLAG-tagged human PDE2A1 (2 to 941 residues) expressed in Baculovirus infected Sf9 insect cells at 25 uM using FAM-cAMP as substrate after 1 hr by fluorescence polarization assay relative to control
# [14] = target: cGMP-inhibited 3',5'-cyclic phosphodiesterase 3B (Homo sapiens) (UniProt Q13370); assay: Inhibition of N-terminal GST-tagged recombinant human PDE3B (592 end residues) expressed in Baculovirus infected Sf9 insect cells at 25 uM using FAM-cAMP as substrate after 1 hr by fluorescence polarization assay relative to control
# [15] = target: 3',5'-cyclic-AMP phosphodiesterase 4A (Homo sapiens) (UniProt P27815); assay: Inhibition of N-terminal GST-tagged full length recombinant human PDE4A1A expressed in Baculovirus infected Sf9 insect cells at 6 uM using FAM-cAMP as substrate after 1 hr by fluorescence polarization assay relative to control
# Thoracic aorta [16] = assay: Vasorelaxant activity in norepinephrine-pretreated New Zealand rabbit thoracic aorta assessed as increase in aortic relaxation at 10 uM measured after 15 mins relative to control; type: functional, Oryctolagus cuniculus; parameters: scale not given: the % may be the effect or the level left
# In short: (§1)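 Thoracic aortic rings from New Zealand white rabbits were held in Krebs buffer at 2 g resting tension (0%) and equilibrated 2 h. Rings were contracted to maximum with 1 µM norepinephrine (100%). Compounds were added cumulatively at 15 min intervals, with tension recorded 15 min after each dose. Relaxation % = (max − recorded)/(max − 2 g) × 100; n = 1–2 rings.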
# [17] = target: Dual specificity calcium/calmodulin-dependent 3',5'-cyclic nucleotide phosphodiesterase 1A (Homo sapiens) (UniProt P54750); assay: Inhibition of N-terminal GST-tagged full length recombinant human PDE1A expressed in Baculovirus infected Sf9 insect cells at 250 uM using FAM-cAMP as substrate after 1 hr by fluorescence polarization assay relative to control
# [18] = target: cGMP-dependent 3',5'-cyclic phosphodiesterase (Homo sapiens) (UniProt O00408); assay: Inhibition of N-terminal FLAG-tagged human PDE2A1 (2 to 941 residues) expressed in Baculovirus infected Sf9 insect cells at 40 uM using FAM-cAMP as substrate after 1 hr by fluorescence polarization assay relative to control
# [19] = target: cGMP-inhibited 3',5'-cyclic phosphodiesterase 3B (Homo sapiens) (UniProt Q13370); assay: Inhibition of N-terminal GST-tagged recombinant human PDE3B (592 end residues) expressed in Baculovirus infected Sf9 insect cells at 250 uM using FAM-cAMP as substrate after 1 hr by fluorescence polarization assay relative to control
# [20] = target: 3',5'-cyclic-AMP phosphodiesterase 4A (Homo sapiens) (UniProt P27815); assay: Inhibition of N-terminal GST-tagged full length recombinant human PDE4A1A expressed in Baculovirus infected Sf9 insect cells at 50 uM using FAM-cAMP as substrate after 1 hr by fluorescence polarization assay relative to control
# Oryctolagus cuniculus = assay: Vasorelaxant activity in iv dosed New Zealand rabbit assessed as induction of ICP change in response to electrically pelvic nerve stimulation administered as bolus dose; type: functional
# [21] = target: T1, cGMP-specific 3',5'-cyclic phosphodiesterase; assay: Inhibition of PDE5 (unknown origin)
# [22] = target: Dual specificity calcium/calmodulin-dependent 3',5'-cyclic nucleotide phosphodiesterase 1A (Homo sapiens) (UniProt P54750); assay: Inhibition of N-terminal GST-tagged full length recombinant human PDE1A expressed in Baculovirus infected Sf9 insect cells at 12.5 uM using FAM-cAMP as substrate after 1 hr by fluorescence polarization assay relative to control
# [23] = target: cGMP-dependent 3',5'-cyclic phosphodiesterase (Homo sapiens) (UniProt O00408); assay: Inhibition of N-terminal FLAG-tagged human PDE2A1 (2 to 941 residues) expressed in Baculovirus infected Sf9 insect cells at 12.5 uM using FAM-cAMP as substrate after 1 hr by fluorescence polarization assay relative to control
# [24] = target: cGMP-inhibited 3',5'-cyclic phosphodiesterase 3B (Homo sapiens) (UniProt Q13370); assay: Inhibition of N-terminal GST-tagged recombinant human PDE3B (592 end residues) expressed in Baculovirus infected Sf9 insect cells at 12.5 uM using FAM-cAMP as substrate after 1 hr by fluorescence polarization assay relative to control
# [25] = target: 3',5'-cyclic-AMP phosphodiesterase 4A (Homo sapiens) (UniProt P27815); assay: Inhibition of N-terminal GST-tagged full length recombinant human PDE4A1A expressed in Baculovirus infected Sf9 insect cells at 3 uM using FAM-cAMP as substrate after 1 hr by fluorescence polarization assay relative to control
# Thoracic aorta [26] = assay: Vasorelaxant activity in norepinephrine-pretreated New Zealand rabbit thoracic aorta assessed as increase in aortic relaxation at 1 uM measured after 15 mins relative to control; type: functional, Oryctolagus cuniculus; parameters: scale not given: the % may be the effect or the level left; in short: as §1
# [27] = target: Dual specificity calcium/calmodulin-dependent 3',5'-cyclic nucleotide phosphodiesterase 1A (Homo sapiens) (UniProt P54750); assay: Inhibition of N-terminal GST-tagged full length recombinant human PDE1A expressed in Baculovirus infected Sf9 insect cells at 6 uM using FAM-cAMP as substrate after 1 hr by fluorescence polarization assay relative to control
# [28] = target: cGMP-dependent 3',5'-cyclic phosphodiesterase (Homo sapiens) (UniProt O00408); assay: Inhibition of N-terminal FLAG-tagged human PDE2A1 (2 to 941 residues) expressed in Baculovirus infected Sf9 insect cells at 6 uM using FAM-cAMP as substrate after 1 hr by fluorescence polarization assay relative to control
# [29] = target: cGMP-inhibited 3',5'-cyclic phosphodiesterase 3B (Homo sapiens) (UniProt Q13370); assay: Inhibition of N-terminal GST-tagged recombinant human PDE3B (592 end residues) expressed in Baculovirus infected Sf9 insect cells at 6 uM using FAM-cAMP as substrate after 1 hr by fluorescence polarization assay relative to control
# [30] = target: 3',5'-cyclic-AMP phosphodiesterase 4A (Homo sapiens) (UniProt P27815); assay: Inhibition of N-terminal GST-tagged full length recombinant human PDE4A1A expressed in Baculovirus infected Sf9 insect cells at 1.5 uM using FAM-cAMP as substrate after 1 hr by fluorescence polarization assay relative to control
# [31] = target: Dual specificity calcium/calmodulin-dependent 3',5'-cyclic nucleotide phosphodiesterase 1A (Homo sapiens) (UniProt P54750); assay: Inhibition of N-terminal GST-tagged full length recombinant human PDE1A expressed in Baculovirus infected Sf9 insect cells at 5.5 uM using FAM-cAMP as substrate after 1 hr by fluorescence polarization assay relative to control
# [32] = target: cGMP-dependent 3',5'-cyclic phosphodiesterase (Homo sapiens) (UniProt O00408); assay: Inhibition of N-terminal FLAG-tagged human PDE2A1 (2 to 941 residues) expressed in Baculovirus infected Sf9 insect cells at 5.5 uM using FAM-cAMP as substrate after 1 hr by fluorescence polarization assay relative to control
# [33] = target: cGMP-inhibited 3',5'-cyclic phosphodiesterase 3B (Homo sapiens) (UniProt Q13370); assay: Inhibition of N-terminal GST-tagged recombinant human PDE3B (592 end residues) expressed in Baculovirus infected Sf9 insect cells at 5.5 uM using FAM-cAMP as substrate after 1 hr by fluorescence polarization assay relative to control
# [34] = target: 3',5'-cyclic-AMP phosphodiesterase 4A (Homo sapiens) (UniProt P27815); assay: Inhibition of N-terminal GST-tagged full length recombinant human PDE4A1A expressed in Baculovirus infected Sf9 insect cells at 1 uM using FAM-cAMP as substrate after 1 hr by fluorescence polarization assay relative to control
# cGMP-inhibited 3',5'-cyclic phosphodiesterase 3B (Homo sapiens), sequence (Q13370 whole entry, looked up): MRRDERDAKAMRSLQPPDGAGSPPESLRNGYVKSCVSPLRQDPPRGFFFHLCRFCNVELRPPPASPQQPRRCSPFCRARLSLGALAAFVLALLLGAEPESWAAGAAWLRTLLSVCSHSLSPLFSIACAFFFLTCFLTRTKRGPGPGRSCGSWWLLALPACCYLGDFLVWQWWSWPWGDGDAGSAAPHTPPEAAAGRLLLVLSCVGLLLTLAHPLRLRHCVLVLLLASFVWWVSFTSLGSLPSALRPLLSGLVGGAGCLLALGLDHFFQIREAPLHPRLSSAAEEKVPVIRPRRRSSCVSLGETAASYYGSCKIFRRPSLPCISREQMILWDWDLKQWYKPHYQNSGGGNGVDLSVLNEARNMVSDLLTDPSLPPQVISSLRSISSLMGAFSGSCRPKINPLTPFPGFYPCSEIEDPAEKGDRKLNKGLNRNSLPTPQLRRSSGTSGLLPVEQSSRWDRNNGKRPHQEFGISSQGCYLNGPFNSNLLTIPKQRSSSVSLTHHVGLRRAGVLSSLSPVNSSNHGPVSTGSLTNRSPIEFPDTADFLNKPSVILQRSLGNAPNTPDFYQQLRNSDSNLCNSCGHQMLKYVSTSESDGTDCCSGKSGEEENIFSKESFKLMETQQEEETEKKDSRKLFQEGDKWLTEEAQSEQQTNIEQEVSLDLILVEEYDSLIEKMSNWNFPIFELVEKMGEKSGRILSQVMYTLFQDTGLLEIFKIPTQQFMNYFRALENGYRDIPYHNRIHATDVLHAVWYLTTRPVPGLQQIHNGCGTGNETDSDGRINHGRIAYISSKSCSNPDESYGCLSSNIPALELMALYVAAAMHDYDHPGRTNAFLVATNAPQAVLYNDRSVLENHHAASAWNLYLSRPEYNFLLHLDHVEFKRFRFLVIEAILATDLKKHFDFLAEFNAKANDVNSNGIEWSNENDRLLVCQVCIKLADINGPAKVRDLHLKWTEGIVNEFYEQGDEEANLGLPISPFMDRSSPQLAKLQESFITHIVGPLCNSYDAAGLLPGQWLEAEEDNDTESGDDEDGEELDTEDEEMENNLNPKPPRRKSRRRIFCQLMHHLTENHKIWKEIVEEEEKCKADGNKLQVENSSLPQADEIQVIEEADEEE
# cGMP-dependent 3',5'-cyclic phosphodiesterase (Homo sapiens), sequence (O00408 whole entry, the tested form may be a part): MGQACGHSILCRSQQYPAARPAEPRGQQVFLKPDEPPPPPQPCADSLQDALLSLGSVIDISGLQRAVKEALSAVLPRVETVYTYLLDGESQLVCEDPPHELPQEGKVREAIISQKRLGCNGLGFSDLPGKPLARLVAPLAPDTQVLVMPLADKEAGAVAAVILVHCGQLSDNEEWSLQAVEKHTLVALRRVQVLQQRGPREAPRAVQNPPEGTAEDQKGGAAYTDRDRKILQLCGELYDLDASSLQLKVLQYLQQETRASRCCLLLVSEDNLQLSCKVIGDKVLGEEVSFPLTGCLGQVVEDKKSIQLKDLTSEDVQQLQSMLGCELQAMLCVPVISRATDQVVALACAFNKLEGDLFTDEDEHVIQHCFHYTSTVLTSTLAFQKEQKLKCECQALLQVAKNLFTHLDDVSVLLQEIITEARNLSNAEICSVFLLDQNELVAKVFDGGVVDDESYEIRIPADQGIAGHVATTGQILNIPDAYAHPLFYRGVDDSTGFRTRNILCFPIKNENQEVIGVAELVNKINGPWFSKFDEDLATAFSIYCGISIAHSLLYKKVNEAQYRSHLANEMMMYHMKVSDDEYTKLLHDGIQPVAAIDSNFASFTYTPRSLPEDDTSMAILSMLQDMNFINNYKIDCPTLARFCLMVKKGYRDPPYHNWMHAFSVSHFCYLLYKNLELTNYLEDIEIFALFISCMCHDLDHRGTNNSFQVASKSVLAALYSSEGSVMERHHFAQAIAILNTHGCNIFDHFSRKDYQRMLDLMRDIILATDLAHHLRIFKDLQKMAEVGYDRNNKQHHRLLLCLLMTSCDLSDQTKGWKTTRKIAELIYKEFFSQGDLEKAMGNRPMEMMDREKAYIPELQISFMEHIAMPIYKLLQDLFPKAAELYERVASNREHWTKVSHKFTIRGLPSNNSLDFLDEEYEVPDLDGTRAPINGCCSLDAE
# Cone cGMP-specific 3',5'-cyclic phosphodiesterase subunit alpha', sequence (P51160 whole entry): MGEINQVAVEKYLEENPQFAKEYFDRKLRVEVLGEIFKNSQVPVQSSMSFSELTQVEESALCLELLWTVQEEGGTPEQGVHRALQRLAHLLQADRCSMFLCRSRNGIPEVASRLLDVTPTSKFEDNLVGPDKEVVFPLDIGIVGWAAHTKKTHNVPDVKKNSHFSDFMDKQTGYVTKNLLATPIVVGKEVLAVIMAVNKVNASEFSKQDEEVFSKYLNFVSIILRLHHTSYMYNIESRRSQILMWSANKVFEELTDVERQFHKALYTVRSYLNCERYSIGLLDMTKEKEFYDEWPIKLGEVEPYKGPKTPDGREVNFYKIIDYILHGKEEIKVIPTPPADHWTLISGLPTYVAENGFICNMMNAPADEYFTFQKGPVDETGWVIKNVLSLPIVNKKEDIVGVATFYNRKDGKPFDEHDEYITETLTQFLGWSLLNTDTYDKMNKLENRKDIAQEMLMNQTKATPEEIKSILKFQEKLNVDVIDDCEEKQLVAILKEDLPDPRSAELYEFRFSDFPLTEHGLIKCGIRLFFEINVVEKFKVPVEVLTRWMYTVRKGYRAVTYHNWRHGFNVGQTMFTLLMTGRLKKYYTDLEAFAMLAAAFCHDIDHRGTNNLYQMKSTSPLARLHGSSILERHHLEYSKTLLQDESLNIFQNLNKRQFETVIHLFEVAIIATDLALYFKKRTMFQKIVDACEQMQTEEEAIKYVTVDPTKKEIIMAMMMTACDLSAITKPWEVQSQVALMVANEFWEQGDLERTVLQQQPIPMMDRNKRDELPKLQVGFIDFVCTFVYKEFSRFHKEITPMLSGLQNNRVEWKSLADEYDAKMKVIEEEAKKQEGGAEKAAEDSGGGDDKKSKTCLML
# 3',5'-cyclic-AMP phosphodiesterase 4A (Homo sapiens), sequence (P27815 whole entry): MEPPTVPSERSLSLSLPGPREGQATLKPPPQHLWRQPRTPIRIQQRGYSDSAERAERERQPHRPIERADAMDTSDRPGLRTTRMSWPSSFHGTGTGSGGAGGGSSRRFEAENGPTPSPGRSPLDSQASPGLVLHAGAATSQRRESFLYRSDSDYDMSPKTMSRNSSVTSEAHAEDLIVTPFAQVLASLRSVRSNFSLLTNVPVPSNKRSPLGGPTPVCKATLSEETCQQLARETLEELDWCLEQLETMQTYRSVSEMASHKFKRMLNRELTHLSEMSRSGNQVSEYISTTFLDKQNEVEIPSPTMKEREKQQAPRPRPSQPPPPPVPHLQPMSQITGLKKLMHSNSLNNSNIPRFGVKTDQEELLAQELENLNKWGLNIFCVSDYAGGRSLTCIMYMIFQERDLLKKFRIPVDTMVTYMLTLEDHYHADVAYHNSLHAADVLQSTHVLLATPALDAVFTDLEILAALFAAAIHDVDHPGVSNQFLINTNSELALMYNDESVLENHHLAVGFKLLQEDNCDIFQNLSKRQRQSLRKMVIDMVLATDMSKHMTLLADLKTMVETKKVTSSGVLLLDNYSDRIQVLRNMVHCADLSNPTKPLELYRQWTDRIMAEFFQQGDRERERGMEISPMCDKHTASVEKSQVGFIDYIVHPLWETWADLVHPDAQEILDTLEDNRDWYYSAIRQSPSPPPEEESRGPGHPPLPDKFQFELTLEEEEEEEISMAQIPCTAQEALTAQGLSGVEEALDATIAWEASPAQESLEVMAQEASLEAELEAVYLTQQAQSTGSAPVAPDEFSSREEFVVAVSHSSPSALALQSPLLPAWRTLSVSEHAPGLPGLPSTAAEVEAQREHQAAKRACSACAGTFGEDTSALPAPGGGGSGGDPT
# Dual specificity calcium/calmodulin-dependent 3',5'-cyclic nucleotide phosphodiesterase 1A (Homo sapiens), sequence (P54750 whole entry, the tested form may be a part): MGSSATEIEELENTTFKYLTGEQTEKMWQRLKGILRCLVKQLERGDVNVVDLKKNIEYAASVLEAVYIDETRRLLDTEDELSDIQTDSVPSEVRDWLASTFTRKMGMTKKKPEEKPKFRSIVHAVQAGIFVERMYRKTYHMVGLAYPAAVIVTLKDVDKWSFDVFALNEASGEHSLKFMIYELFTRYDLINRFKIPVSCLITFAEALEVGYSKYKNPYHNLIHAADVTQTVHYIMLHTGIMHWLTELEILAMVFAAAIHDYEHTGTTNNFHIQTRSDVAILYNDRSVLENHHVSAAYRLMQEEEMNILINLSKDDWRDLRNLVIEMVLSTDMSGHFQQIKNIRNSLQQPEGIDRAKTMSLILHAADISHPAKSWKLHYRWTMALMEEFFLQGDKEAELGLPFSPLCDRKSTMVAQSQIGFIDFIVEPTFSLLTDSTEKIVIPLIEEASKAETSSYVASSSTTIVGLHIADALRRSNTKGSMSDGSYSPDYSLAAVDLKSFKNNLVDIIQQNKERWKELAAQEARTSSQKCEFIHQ
SMILES,IC50 [1] [nM],Ratio IC50 (Homo sapiens [2]),Ratio IC50 (Homo sapiens [3]),Ratio IC50 (Homo sapiens [4]),Ratio IC50 (Homo sapiens [5]),Ratio IC50 (Homo sapiens [6]),IC50 [7] [nM],further results
CCc1ccc(C2c3[nH]c4ccccc4c(=O)c3CN2c2ncccn2)o1 (stereo unspecified),3.14,> 10000,> 10000,> 10000,> 2500,2,6.2,inhibition [8]: 3.5%; inhibition [9]: 33%; inhibition [10]: 3.5%; inhibition [11]: 11%
CCc1ccc(C2c3[nH]c4ccccc4c(=O)c3CN2c2ncc(-c3ccc(OC)c(OC)c3)cn2)s1 (stereo unspecified),1.25,–,–,–,–,–,–,–
CCc1ccc(C2c3[nH]c4ccccc4c(=O)c3CN2c2ncc(-c3ccc(OC)cc3)cn2)s1 (stereo unspecified),6.45,–,–,–,–,–,–,–
CCc1ccc(C2c3[nH]c4ccccc4c(=O)c3CN2c2ncc(-c3ccncc3)cn2)s1 (stereo unspecified),0.6,–,–,–,–,–,–,–
CCc1ccc(C2c3[nH]c4ccccc4c(=O)c3CN2c2ncccn2)s1 (stereo unspecified),2.5,> 10000,> 10000,> 10000,> 2500,1.5,3.7,inhibition [12]: 3.5%; inhibition [13]: 37%; inhibition [14]: 2.5%; inhibition [15]: 8%
CCc1ccc(C2c3[nH]c4ccccc4c(=O)c3CN2c2ncc(-c3cccnc3F)cn2)s1 (stereo unspecified),0.82,–,–,–,–,–,–,–
CCc1ccc(C2c3[nH]c4ccccc4c(=O)c3CN2c2ccc(-c3ccccn3)cn2)s1 (stereo unspecified),1.2,–,–,–,–,–,–,–
CCc1ccc([C@H]2c3[nH]c4ccccc4c(=O)c3CN2c2ncc(-c3ccccn3)cn2)s1,26.9,> 10000,> 1500,> 10000,> 2500,1.3,34.1,Activity (Thoracic aorta [16]): 30%; inhibition [17]: 8%; inhibition [18]: 32%; inhibition [19]: 2%; inhibition [20]: 1%
CCCc1nn(C)c2c(=O)[nH]c(-c3cc(S(=O)(=O)N4CCN(C)CC4)ccc3OCC)nc12,–,–,–,–,–,–,–,ED50 (Oryctolagus cuniculus): 0.0143 mg/kg
OCc1ccoc1-c1nccc2c1[nH]c1ccccc12,–,–,–,–,–,–,–,IC50 [21]: 4900 nM
CCc1ccc(C2c3[nH]c4ccccc4c(=O)c3CN2c2ncc(Br)cn2)s1 (stereo unspecified),3.28,–,–,–,–,–,–,–
CCc1ccc(C2c3[nH]c4ccccc4c(=O)c3CN2c2ccccn2)s1 (stereo unspecified),2.85,–,–,–,–,–,–,–
CCc1ccc([C@H]2c3[nH]c4ccccc4c(=O)c3CN2c2ncc(-c3ccccn3)cn2)o1,0.97,> 10000,> 10000,> 10000,> 2500,3.9,3.8,Activity (Thoracic aorta [16]): 30%; inhibition [22]: 7.5%; inhibition [23]: 51%; inhibition [24]: 10%; inhibition [25]: 12%
OCc1ccc(-c2nccc3c2[nH]c2ccccc23)o1 [PERLOLYRIN],–,–,–,–,–,–,–,IC50 [21]: 9300 nM
CCc1ccc(C2c3[nH]c4ccccc4c(=O)c3CN2c2ncc(-c3cccnc3)cn2)s1 (stereo unspecified),0.67,–,–,–,–,–,–,–
CCc1ccc(C2c3[nH]c4ccccc4c(=O)c3CN2c2ncc(-c3ccccn3)cn2)s1 (racemic),0.6,> 10000,> 10000,> 10000,> 2500,8,4.8,Activity (Thoracic aorta [26]): >90%; inhibition [27]: 2.5%; inhibition [28]: 7%; inhibition [29]: 2.5%; inhibition [30]: 3%
CCc1ccc(C2c3[nH]c4ccccc4c(=O)c3CN2c2ncc(-c3ccccn3)cn2)o1 (racemic),0.54,> 10000,> 10000,> 10000,> 2500,4.3,2.3,Activity (Thoracic aorta [26]): >90%; inhibition [31]: 2.5%; inhibition [32]: 10%; inhibition [33]: 8%; inhibition [34]: 5%
